Measurements reported in ChEMBL document CHEMBL1142212, “Length effects in antimicrobial peptides of the (RW)n series” (Antimicrob Agents Chemother, 2007).
Converted amounts (≈) assume the structure as drawn. Peptide text beside a SMILES is read from it.

Experiments:
Staphylococcus aureus [1] = test: Antimicrobial activity against Staphylococcus aureus ATCC BAA44 after 18 hrs
Staphylococcus aureus [2] = test: Growth inhibition of Staphylococcus aureus ATCC BAA44
Escherichia coli [3] = test: Growth inhibition of Escherichia coli D31
Escherichia coli [4] = test: Antimicrobial activity against Escherichia coli D31 after 18 hrs; conditions: D31, 18 h
Erythrocyte = test: Hemolytic activity in sheep red blood cells; format: functional, Ovis aries
Procedure, shortened: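 Fresh sheep erythrocyte suspension was incubated with peptide in PBS pH 7.2 at 37°C for 30 min, then centrifuged at 3,000 rpm for 10 min. Supernatant was diluted 40-fold in water and read at OD540. Buffer gave 0% and 1% Triton-X gave 100% hemolysis. HD50 is the concentration giving 50% hemolysis, taken from dose-response curves.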

| SMILES | MBC50 (Staphylococcus aureus [1]) | IC50 (Staphylococcus aureus [2]) | IC50 (Escherichia coli [3]) | MBC50 (Escherichia coli [4]) | HD50 (Erythrocyte) |
| --- | --- | --- | --- | --- | --- |
| N=C(N)NCCC[C@H](NC(=O)[C@H](Cc1c[nH]c2ccccc12)NC(=O)[C@H](CCCNC(=N)N)NC(=O)[C@H](Cc1c[nH]c2ccccc12)NC(=O)[C@H](CCCNC(=N)N)NC(=O)[C@H](Cc1c[nH]c2ccccc12)NC(=O)[C@H](CCCNC(=N)N)NC(=O)[C@H](Cc1c[nH]c2ccccc12)NC(=O)[C@@H](N)CCCNC(=N)N)C(=O)N[C@@H](Cc1c[nH]c2ccccc12)C(N)=O | 6.9 µM (≈ 11.9 µg/mL) | 3.6 µM | 6.2 µM | 7.2 µM (≈ 12.4 µg/mL) | 76 µM |
| N=C(N)NCCC[C@H](NC(=O)[C@H](Cc1c[nH]c2ccccc12)NC(=O)[C@H](CCCNC(=N)N)NC(=O)[C@H](Cc1c[nH]c2ccccc12)NC(=O)[C@@H](N)CCCNC(=N)N)C(=O)N[C@@H](Cc1c[nH]c2ccccc12)C(N)=O (H-RWRWRW-NH2) | 15 µM (≈ 15.7 µg/mL) | 8 µM | 16 µM | 29 µM (≈ 30.3 µg/mL) | 210 µM |
| N=C(N)NCCC[C@H](NC(=O)[C@H](Cc1c[nH]c2ccccc12)NC(=O)[C@H](CCCNC(=N)N)NC(=O)[C@H](Cc1c[nH]c2ccccc12)NC(=O)[C@H](CCCNC(=N)N)NC(=O)[C@H](Cc1c[nH]c2ccccc12)NC(=O)[C@@H](N)CCCNC(=N)N)C(=O)N[C@@H](Cc1c[nH]c2ccccc12)C(N)=O (H-RWRWRWRW-NH2) | 12 µM (≈ 16.6 µg/mL) | 5.1 µM | 9.6 µM | 14 µM (≈ 19.4 µg/mL) | 100 µM |
| N=C(N)NCCC[C@H](N)C(=O)N[C@@H](Cc1c[nH]c2ccccc12)C(N)=O (H-Arg-Trp-NH2) | 2300 µM (≈ 827 µg/mL) | 2100 µM | 4300 µM | 4700 µM (≈ 1690 µg/mL) | 8900 µM |
| N=C(N)NCCC[C@H](NC(=O)[C@H](Cc1c[nH]c2ccccc12)NC(=O)[C@@H](N)CCCNC(=N)N)C(=O)N[C@@H](Cc1c[nH]c2ccccc12)C(N)=O (H-RWRW-NH2) | 620 µM (≈ 435 µg/mL) | 210 µM | 730 µM | 990 µM (≈ 695 µg/mL) | 3700 µM |
